Measurements from ChEMBL document CHEMBL1926616, “Design, synthesis and biological evaluation of novel glycosylated diphyllin derivatives as topoisomerase II inhibitors” (Eur J Med Chem, 2012).
Active and inactive are the calls of the source. The rule behind the calls is not given here.

Key:
HCT-116 [1] = test: Cytotoxicity against human HCT116 cells after 72 hrs by sulforhodamine B and MTT assay; type: functional, cell-based; details: HCT-116, 72 h
How it was run: (§1)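 Log-phase cells were plated overnight and exposed for 72 h to a 5-concentration gradient, in triplicate wells. SRB arm: 10% cold TCA fixation for 1 h at 4 °C, 4 mg/ml SRB in 1% acetic acid for 15 min, dye dissolved in 10 mM Tris-HCl, read at 520 nm. MTT arm: 5 mg/mL MTT for 4 h at 37 °C, SDS-isobutanol-HCl solubilisation for 12–20 h, read at 570 nm. IC50 by Logit method from at least 3 independent tests.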

MCF7 = test: Cytotoxicity against human MCF7 cells after 72 hrs by sulforhodamine B and MTT assay; type: functional, cell-based; details: MCF7, 72 h; how it was run: as §1
KB [2] = test: Cytotoxicity against human KB cells after 72 hrs by sulforhodamine B and MTT assay; type: functional, cell-based; how it was run: as §1
KB [3] = test: Cytotoxicity against vincristine-selected multi drug-resistant human KB cells after 72 hrs by sulforhodamine B and MTT assay; type: functional, cell-based
How it was run: (§2)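 Log-phase cells were seeded, preincubated (overnight for SRB, 24 h for MTT), then given a five-concentration gradient in triplicate wells for 72 h. For MTT, reagent was added for 4 h at 37 °C, solubilized in SDS-isobutanol-HCl for 12-20 h, and read at 570 nm. IC50 was derived by the Logit method from at least 3 independent tests.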

K562 [4] = test: Cytotoxicity against human K562 cells after 72 hrs by sulforhodamine B and MTT assay; type: functional, cell-based; details: K562, 72 h; how it was run: as §2
K562 [5] = test: Cytotoxicity against adriamycin-selected multi drug-resistant human K562 cells after 72 hrs by sulforhodamine B and MTT assay; type: functional, cell-based; details: K562, 72 h; how it was run: as §2
KB [6] = test: Resistance index, ratio of IC50 for vincristine-selected multi drug-resistant human KB cells to IC50 for human KB cells; type: functional
How it was run: (§3)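 Resistance factor is the IC50 in the resistant line divided by the IC50 in the parental line. Both IC50s come from 72 h SRB/MTT growth-inhibition assays, derived by the Logit method from at least 3 independent tests.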

K562 [7] = test: Resistance index, ratio of IC50 for adriamycin-selected multi drug-resistant human K562 cells to IC50 for human K562 cells; type: functional; how it was run: as §3
[8] = biological target: DNA topoisomerase 2-alpha (Homo sapiens) (UniProt P11388); test: Inhibition of human topoisomerase 2-mediated decatenation of kinetoplast DNA at 100 uM after 15 mins by agarose gel electrophoresis
Sequence of DNA topoisomerase 2-alpha (Homo sapiens) (P11388 whole entry): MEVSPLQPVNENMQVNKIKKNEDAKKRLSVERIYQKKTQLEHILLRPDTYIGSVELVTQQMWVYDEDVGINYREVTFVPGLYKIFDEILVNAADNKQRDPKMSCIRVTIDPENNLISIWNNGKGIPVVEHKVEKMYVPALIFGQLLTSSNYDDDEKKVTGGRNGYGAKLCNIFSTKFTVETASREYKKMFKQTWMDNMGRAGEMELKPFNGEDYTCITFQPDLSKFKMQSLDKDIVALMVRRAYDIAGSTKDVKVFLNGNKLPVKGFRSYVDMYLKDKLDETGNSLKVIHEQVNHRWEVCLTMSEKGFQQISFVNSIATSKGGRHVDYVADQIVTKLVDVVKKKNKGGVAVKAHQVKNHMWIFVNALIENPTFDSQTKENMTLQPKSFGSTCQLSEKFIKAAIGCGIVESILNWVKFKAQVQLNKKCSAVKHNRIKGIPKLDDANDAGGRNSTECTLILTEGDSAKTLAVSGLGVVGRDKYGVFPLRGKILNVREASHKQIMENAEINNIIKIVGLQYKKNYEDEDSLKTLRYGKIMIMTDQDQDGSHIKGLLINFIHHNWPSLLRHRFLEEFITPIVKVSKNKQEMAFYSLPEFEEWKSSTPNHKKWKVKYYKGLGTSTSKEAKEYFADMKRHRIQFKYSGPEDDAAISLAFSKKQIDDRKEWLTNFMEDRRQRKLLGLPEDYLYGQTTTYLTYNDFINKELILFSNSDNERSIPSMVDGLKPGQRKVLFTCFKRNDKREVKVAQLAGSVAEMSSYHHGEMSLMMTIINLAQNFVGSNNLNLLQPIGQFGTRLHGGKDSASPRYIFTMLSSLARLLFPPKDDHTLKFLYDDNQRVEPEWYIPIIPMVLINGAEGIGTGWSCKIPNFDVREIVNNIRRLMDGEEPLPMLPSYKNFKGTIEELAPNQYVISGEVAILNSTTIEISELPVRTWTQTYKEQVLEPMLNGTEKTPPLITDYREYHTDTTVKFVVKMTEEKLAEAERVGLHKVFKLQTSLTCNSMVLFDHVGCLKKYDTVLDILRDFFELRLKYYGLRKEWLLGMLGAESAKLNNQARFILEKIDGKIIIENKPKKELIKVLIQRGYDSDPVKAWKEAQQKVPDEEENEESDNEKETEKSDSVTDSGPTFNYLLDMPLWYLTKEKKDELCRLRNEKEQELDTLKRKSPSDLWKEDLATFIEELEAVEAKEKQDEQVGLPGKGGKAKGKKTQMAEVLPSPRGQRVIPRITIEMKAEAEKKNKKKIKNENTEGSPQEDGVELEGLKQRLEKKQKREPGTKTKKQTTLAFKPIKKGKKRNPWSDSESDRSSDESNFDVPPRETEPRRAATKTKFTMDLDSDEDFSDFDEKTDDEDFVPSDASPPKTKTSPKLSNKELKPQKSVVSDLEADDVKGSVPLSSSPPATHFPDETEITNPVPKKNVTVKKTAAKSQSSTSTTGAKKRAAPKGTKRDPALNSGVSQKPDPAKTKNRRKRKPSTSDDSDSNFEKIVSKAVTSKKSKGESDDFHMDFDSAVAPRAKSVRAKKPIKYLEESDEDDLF
How it was run: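 ATP-dependent kDNA decatenation by 1 unit Topo II in 50 mM Tris-HCl pH 7.7, 50 mM KCl, 5 mM MgCl2, 1 mM ATP, 0.5 mM DTT, 0.5 mM EDTA and BSA, run for 15 min at 37 °C. Stopped with 10% SDS, then run on 1% agarose in TAE at 4 V/cm for 1 h and stained with ethidium bromide.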

HL-60 [9] = test: Cell cycle arrest in human HL60 cells assessed as accumulation at G0/G1 phase at 1 uM after 24 hrs using propidium iodide stain by FACS-flow cytometry (reference value: 39%); type: functional
HL-60 [10] = test: Cell cycle arrest in human HL60 cells assessed as accumulation at G0/G1 phase at 10 uM after 24 hrs using propidium iodide stain by FACS-flow cytometry (reference value: 39%); type: functional
HL-60 [11] = test: Cell cycle arrest in human HL60 cells assessed as accumulation at S phase at 1 uM after 24 hrs using propidium iodide stain by FACS-flow cytometry (reference value: 38.4%); type: functional
HL-60 [12] = test: Cell cycle arrest in human HL60 cells assessed as accumulation at S phase at 10 uM after 24 hrs using propidium iodide stain by FACS-flow cytometry (reference value: 38.4%); type: functional
HL-60 [13] = test: Cell cycle arrest in human HL60 cells assessed as accumulation at G2/M phase at 1 uM after 24 hrs using propidium iodide stain by FACS-flow cytometry (reference value: 22.6%); type: functional
HL-60 [14] = test: Cell cycle arrest in human HL60 cells assessed as accumulation at G2/M phase at 10 uM after 24 hrs using propidium iodide stain by FACS-flow cytometry (reference value: 22.6%); type: functional
HL-60 [15] = test: Induction of apoptosis in human HL60 cells assessed as DNA fragmentation at 10 uM after 36 hrs by gel electrophoresis; type: functional, cell-based
How it was run: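 HL-60 cells were seeded and exposed to compound for 36 h. Harvested cells were lysed with an equal volume of 1.2% SDS, and the fragmented DNA was extracted and resolved by gel electrophoresis.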

HCT-116 [16] = test: Cell cycle arrest in human HCT116 cells assessed as accumulation at G0/G1 phase at 1 to 10 uM after 24 hrs using propidium iodide stain by FACS-flow cytometry; type: functional, cell-based
HCT-116 [17] = test: Cell cycle arrest in human HCT116 cells assessed as accumulation at G2/M phase at 1 to 10 uM after 24 hrs using propidium iodide stain by FACS-flow cytometry; type: functional, cell-based
HL-60 [18] = test: Cell cycle arrest in human HL60 cells assessed as accumulation at G0/G1 phase at 1 to 10 uM using propidium iodide stain by FACS-flow cytometry; type: functional, cell-based; details: TDE = time-dependent effect
HL-60 [19] = test: Cell cycle arrest in human HL60 cells assessed as accumulation at G2/M phase at 1 to 10 uM using propidium iodide stain by FACS-flow cytometry; type: functional, cell-based; details: TDE = time-dependent effect
HL-60 [20] = test: Cell cycle arrest in human HL60 cells assessed as accumulation at G0/G1 phase after 24 hrs using propidium iodide stain by FACS-flow cytometry; type: functional, cell-based
HL-60 [21] = test: Cell cycle arrest in human HL60 cells assessed as accumulation at G2/M phase after 24 hrs using propidium iodide stain by FACS-flow cytometry; type: functional, cell-based
HCT-116 [22] = test: Cell cycle arrest in human HCT116 cells assessed as accumulation at G0/G1 phase at 1 to 10 uM using propidium iodide stain by FACS-flow cytometry; type: functional, cell-based; details: TDE = time-dependent effect
HCT-116 [23] = test: Cell cycle arrest in human HCT116 cells assessed as accumulation at G2/M phase at 1 to 10 uM using propidium iodide stain by FACS-flow cytometry; type: functional, cell-based; details: TDE = time-dependent effect
HCT-116 [24] = test: Cell cycle arrest in human HCT116 cells assessed as accumulation at G0/G1 phase after 24 hrs using propidium iodide stain by FACS-flow cytometry; type: functional, cell-based
HCT-116 [25] = test: Cell cycle arrest in human HCT116 cells assessed as accumulation at G2/M phase after 24 hrs using propidium iodide stain by FACS-flow cytometry; type: functional, cell-based

SMILES	IC50 (HCT-116 [1]) [nM]	IC50 (MCF7) [nM]	IC50 (KB [2]) [nM]	IC50 (KB [3]) [nM]	IC50 (K562 [4]) [nM]	IC50 (K562 [5]) [nM]	Ratio IC50 (KB [6])	Ratio IC50 (K562 [7])	inhibition [8]	Activity (HL-60 [9]) [%]	Activity (HL-60 [10]) [%]	Activity (HL-60 [11]) [%]	Activity (HL-60 [12]) [%]	Activity (HL-60 [13]) [%]	Activity (HL-60 [14]) [%]	Activity (HL-60 [15])	Activity (HCT-116 [16])	Activity (HCT-116 [17])	Activity (HL-60 [18])	Activity (HL-60 [19])	further results
COc1cc2c(O[C@@H]3O[C@H](C)[C@@H](O)[C@H](O)[C@H]3O)c3c(c(-c4ccc5c(c4)OCO5)c2cc1OC)C(=O)OC3 [PATENTIFLORIN A]	990	440	93	573	1430	16100	6.2	11.3	inactive	45.9	54.4	38	22.8	16.1	22.8	Active	Active	Active	tde	tde	Activity (HL-60 [20]): Dose-dependent effect; Activity (HL-60 [21]): Dose-dependent effect; Activity (HCT-116 [22]): tde; Activity (HCT-116 [23]): tde; Activity (HCT-116 [24]): Dose-dependent effect; Activity (HCT-116 [25]): Dose-dependent effect
COc1cc2c(O[C@@H]3O[C@H](C)[C@@H](OC(C)=O)[C@H](OC(C)=O)[C@H]3OC(C)=O)c3c(c(-c4ccc5c(c4)OCO5)c2cc1OC)C(=O)OC3	270	380	440	1320	808	7660	3	9.5	Active	46.4	55	36.3	19.3	17.4	25.7	Active	Active	Active	tde	tde	Activity (HL-60 [20]): Dose-dependent effect; Activity (HL-60 [21]): Dose-dependent effect; Activity (HCT-116 [22]): tde; Activity (HCT-116 [23]): tde; Activity (HCT-116 [24]): Dose-dependent effect; Activity (HCT-116 [25]): Dose-dependent effect
COc1cc2c(O[C@@H]3OC[C@@H](O)[C@H](O)[C@H]3O)c3c(c(-c4ccc5c(c4)OCO5)c2cc1OC)C(=O)OC3	820	1550	410	1190	4400	58800	2.9	13.4	inactive	45.6	47	35.5	33.8	18.9	19.2	Active	Active	Active	tde	tde	Activity (HL-60 [20]): Dose-dependent effect; Activity (HL-60 [21]): Dose-dependent effect; Activity (HCT-116 [22]): tde; Activity (HCT-116 [23]): tde; Activity (HCT-116 [24]): Dose-dependent effect; Activity (HCT-116 [25]): Dose-dependent effect
COc1cc2c(O[C@@H]3O[C@@H]4CO[C@@H](C)O[C@H]4[C@H](O)[C@H]3O)c3c(c(-c4ccc5c(c4)OCO5)c2cc1OC)C(=O)OC3	8	4	3	76	44	853	25.3	19.4	Active	53.6	56.2	23.4	19.2	22.9	24.6	Active	Active	Active	tde	tde	Activity (HL-60 [20]): Dose-dependent effect; Activity (HL-60 [21]): Dose-dependent effect; Activity (HCT-116 [22]): tde; Activity (HCT-116 [23]): tde; Activity (HCT-116 [24]): Dose-dependent effect; Activity (HCT-116 [25]): Dose-dependent effect
